CHRM5 agonist = agonists of human muscarinic M5 receptor (CHRM5). CHO-K1 hM5 cells, Fluo-8 calcium fluorescence; 0% DMSO wells, 100% maximal acetylcholine response. AID 624037. 360,000 tested, 0.19% active. activation, % at 3 µM;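 active = activation above the run's mean over test compounds plus 3 SD, cut at about 23% in these data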;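 also: signal is peak over basal fluorescence ratio across the kinetic read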
CHRM5 PAM = CHRM5 positive allosteric modulation. P08912. activation, % at 3 µM. AID 624038. CHO-K1 hM5, Fluo-8 calcium, ACh EC20 PAM; 0% = ACh EC20, 100% = ACh EC100. 360,000 tested, 0.3% active;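 active = activation above the run cutoff, the mean activation of all test compounds plus 3 SD, cut at about 18% in these data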
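Assay system – human M5 receptor in CHO-K1 cells · Read-out – % activation, ACh-normalized · Technique – Fluo-8 calcium fluorescence · Dosing – single-point, 3 µM nominal · Incubation – Fluo-8 loading 80 min at 37 °C plus 30 min room temperature · Repeats – singlicate, one well per test compound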
M4 antag = CHRM4 antagonism in calcium assay. P08173. CHO-hM4 cells, ACh EC80, Fluo-8 calcium fluorescence. inhibition, % at 3 µM. 360,000 tested, 0.73% active;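 active = inhibition above its plate's cutoff, the mean inhibition of sample wells plus 3 SD, cut at about 27% in these data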;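 also: 0% = acetylcholine EC80 with DMSO and 100% = DMSO without agonist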
Target sequence (P08173 whole entry, looked up): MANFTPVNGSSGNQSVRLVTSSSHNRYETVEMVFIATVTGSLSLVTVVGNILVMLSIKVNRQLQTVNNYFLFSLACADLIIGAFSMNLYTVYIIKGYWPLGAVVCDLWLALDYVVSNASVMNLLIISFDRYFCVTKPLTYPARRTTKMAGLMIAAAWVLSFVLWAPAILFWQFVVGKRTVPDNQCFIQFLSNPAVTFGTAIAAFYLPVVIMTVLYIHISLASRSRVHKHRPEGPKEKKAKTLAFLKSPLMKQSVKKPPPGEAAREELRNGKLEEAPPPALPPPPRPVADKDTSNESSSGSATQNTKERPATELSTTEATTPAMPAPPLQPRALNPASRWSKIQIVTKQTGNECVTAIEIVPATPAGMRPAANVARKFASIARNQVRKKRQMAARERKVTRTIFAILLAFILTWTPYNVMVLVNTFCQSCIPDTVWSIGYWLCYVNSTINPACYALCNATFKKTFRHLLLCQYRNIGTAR
M4 PAM = CHRM4 positive allosteric modulation. AID 624126. 360,000 tested, 0.4% active. P08173. activation, % at 3 µM. CHO-K1 hM4/Gqi5, Fluo-8 calcium fluorescence, ACh EC20; 0% = ACh EC20, 100% = maximal ACh;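 active = activation above its plate's cutoff, the mean activation of sample wells plus 3 SD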
M4 ag = agonists of human muscarinic M4 receptor (CHRM4); P08173; CHO-K1 hM4/Gqi5, Fluo-8 calcium fluorescence; vehicle 0%, full acetylcholine response 100%; activation, % at 3 µM; 360,000 tested, 0.14% active;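 active = activation above the run mean over all test wells plus 3 SD, cut at about 32% in these data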;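 also: peak over basal fluorescence ratio per well then scaled between controls; 0% = DMSO wells and 100% = acetylcholine at EC100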
M5 antag = blocks acetylcholine activation of human M5 receptor; CHO-hM5 cells, Fluo-8 calcium fluorescence, ACh EC80; AID 624040; 360,000 tested, 0.59% active; inhibition, % at 3 µM;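 active = inhibition above a per-plate cutoff, the mean of that plate's test compounds plus 3 SD, cut at about 27% in these data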;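 also: 0% = acetylcholine EC80 with DMSO and 100% = DMSO without agonist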
* hit, by the source's call; ! = not confirmed by another sample. Sampled rows, rich in hits. Any-hit rate of the full collection: about 1.9%.

SMILES	CHRM5 agonist	CHRM5 PAM	M4 antag	M4 PAM	M4 ag	M5 antag
COC(=O)C1=NN(c2ccccc2)C2(S1)SC(C(C)=O)=C(C)N2c1ccccc1 (stereo not given)	-9.2	13.4	-2.1	14.2	-0.6	-2.0
COc1cc(C(=O)Nc2scc(-c3ccccc3)c2C(=O)O)cc(OC)c1OC	-0.5	1.1	-0.1	1.3	2.7	3.8
COCCNC(=O)C1(C)CCCN(Cc2noc(-c3ccccc3OC)n2)C1 (stereo not given)	0.5	1.8	-5.4	2.8	0.7	0.7
Cc1ccc(/C=C/C(=O)NC2CCCCCCC2)o1	-2.4	2.0	7.4	28.4*	0.0	5.0
N=NC(=O)c1ccccc1Nc1c(O)[nH]c2ccccc12	1.4	3.0	-11.8	5.3	7.7	9.3
CCCCCc1ccc(OCCCC[n+]2ccccc2)c(CCCCC)c1	-10.4	-14.7	12.6	-16.9	-0.8	9.4
S=C(NCc1ccc(Cl)cc1)Nc1ccccc1	2.3	-4.2	-8.7	-5.2	10.8	9.9
O=C(O)c1cccc(Nc2nc3ccccc3nc2NS(=O)(=O)c2cccs2)c1	-0.9	-0.1	-23.9	18.1*	1.1	-8.4
Cc1ccc(Cn2cc(CN(C)C3CN(Cc4cn(Cc5ccc(C)cc5)nn4)S(=O)(=O)C3)nn2)cc1 (stereo not given)	5.0	-2.2	6.7	1.7	4.6	9.7
CCCCc1cc(=O)oc2cc(OCc3cc(OC)c(OC)c(OC)c3)c(Cl)cc12	-1.6	13.2	-3.8	15.5*	3.3	0.4
Cc1cccc(NC(=O)CSc2nccn2Cc2ccco2)c1C	-2.2	19.9*	2.4	18.5*	1.4	-37.2
CC(SCC(=O)Nc1ccc(F)cc1)c1nc2ccccc2c(=O)[nH]1 (stereo not given)	-0.3	21.7*	-11.3	11.0	2.2	-13.9
CSCCC(NC(=O)OC(C)(C)C)C(=O)NC(CC(C)C)C(N)=O (stereo not given)	1.7	11.3	3.0	35.8*	3.0	3.0
O=C1CC(=C(c2ccccc2)c2ccccc2)C(=O)N1CCCCN1CCN(c2cccc(Cl)c2)CC1	-8.2	-18.1	39.8*	-19.6	-2.2	11.1
COc1cc(C(C)=O)ccc1OCC(=O)Nc1ccc(C)c(S(=O)(=O)N2CCCCCC2)c1	4.8	-39.0	17.9	-13.3	26.8	32.1*
CC(C)C[C@H](CO)N(Cc1ccccc1)S(=O)(=O)N(Cc1ccccc1)[C@@H](CO)CC(C)C	3.6	-19.2	33.5*	-11.3	10.8	13.0
COc1ccc2oc3cc(NCCN(C)C)ccc3c(=O)c2c1	-2.6	-1.7	-5.0	17.9	1.1	2.0
COc1ccc(CCNc2ncnc3sc(C)cc23)cc1OC	2.5	-28.0	26.9*	-11.4	20.7	37.1*
Cc1ccc(S(=O)(=O)Nc2ccc(N3CCCCC3)cc2)cc1	-1.7	-5.5	0.4	-0.4	0.8	-12.8
c1ccc(CNc2c(-c3cccc(SC4CCCCC4)c3)nc3ccccn23)cc1	-4.3	-34.5	49.4*!	-12.2	13.3	22.5
CCC(C)(C)c1ccc(OCCCC[n+]2ccccc2)c(C(C)(C)CC)c1	-9.6	-19.8	22.0	-15.6	8.2	21.3
COc1cc(/C=C2\SC(=S)N(NC(=O)c3cccc(O)c3)C2=O)ccc1O	9.9	-9.4	11.9	-13.5	36.1*	8.6
COP(=O)(OC)OC(C(=O)c1ccccc1)c1ccccc1 (stereo not given)	-0.8	3.6	13.1	-6.5	0.1	4.1
O=C(CN1CCOCCOCCOCC1)Nc1ccccc1	1.8	-4.5	2.0	5.4	2.0	10.8
COc1ccc(C(=O)NC(=S)NNC(=O)c2ccc(C)cc2)cc1	75.3*	-29.9	15.0	-48.4	117.8*	5.4
SMILES	CHRM5 agonist	CHRM5 PAM	M4 antag	M4 PAM	M4 ag	M5 antag
O=C(Cn1nc([N+](=O)[O-])nc1Br)NC(c1ccccc1)c1ccccc1	-1.1	-4.0	30.0*	-7.0	2.3	7.9
CS(=O)(=O)N(CC(=O)N1CCc2ccccc2C1)c1ccccc1Br	2.5	0.7	22.0	16.3*	7.9	16.7
C#CC(=O)CC1(CN(Cc2ccccc2)C(=O)OC(C)(C)C)CCCCC1	-6.5	-3.0	32.0*	-17.4	0.2	16.2
CC(=NNC(=O)c1ccncc1)c1ccccc1O	4.6	17.5	-2.6	3.2	1.8	-5.0
Nc1cc(=O)[nH]c(SCC(=O)N2N=C(c3ccc4ccccc4c3)CC2c2ccccc2)n1 (stereo not given)	-3.5	-5.3	36.0*	-10.4	1.1	5.6
Cc1cc(C)n(-c2nc(Nc3ccccc3)nc(-n3nc(C)cc3C)n2)n1	1.1	4.5	17.4	1.1	-0.5	-5.1
CN(C)CCN(Cc1ccco1)c1ccccn1	-10.9	-15.7	1.2	-1.5	0.6	16.6
CCN1CCCC1CNC(=O)c1ccc(Sc2ccc(F)cc2)c([N+](=O)[O-])c1 (stereo not given)	-18.6	-23.1	95.2*	-28.8	3.5	12.5
CCCCNc1c(-c2ccc(OC)c(Sc3ccc(OC)cc3)c2)nc2ccccn12	-3.4	-31.5	39.1*	-7.8	17.5	26.9*
COC(=O)C1(C)COP(=O)(Nc2ccc(OC)cc2)OC1 (stereo not given)	3.2	-1.7	0.8	3.9	1.7	0.2
CSc1ccccc1C(=O)N1CCc2ccc(NC(=O)c3ccccn3)cc2C1	2.1	-7.5	4.3	-7.2	9.8	9.4
NC(=O)C1CCN(Cc2ccc(OCc3ccccc3)cc2)CC1	-12.8	-1.6	20.9	-14.5	0.7	7.9
CCN1C(=O)[C@H]2[C@@H](c3ccc(C)cc3)N3C(=O)N(c4ccc(C)cc4)C(=O)[C@@]3(Cc3ccccc3)[C@H]2C1=O	-0.2	6.5	-24.5	18.0	4.7	-4.4
CCOc1ccc(S(=O)(=O)N2CCC(C(=O)N3CCCCCC3)CC2)cc1C	14.9	50.1*	-8.5	2.7	3.6	-15.3

Assay outcomes from PubChem BioAssay.
